Measurements reported in ChEMBL document CHEMBL2203173 (J Med Chem, 2012).

Assays:
[1] = system: Mus musculus; experiment: Toxicity in BALB/c nu/nu mouse xenografted with human DMS53 cells assessed as change in spleen weight at 10 mg/kg, po administered for 3 times a week measured after 20 days; format: organism-based, DMS-53; design: dose 10 mg/kg, route oral; details: in vivo, 480 h
Method in brief: (§1)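 DMS-53 xenograft nude mice were gavaged 3 times/week in 30% propylene glycol/saline vehicle for 20 days and then sacrificed. Organ weights and histology of spleen, kidney, liver, heart, lungs and brain were compared with vehicle controls. n = 6-11 mice/condition.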

[2] = Toxicity in po dosed BALB/c nu/nu mouse xenografted with human DMS53 cells measured for 28 days; format: organism-based, DMS-53; details: in vivo
Method in brief: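 Oral dose-range-finding study to set the maximum tolerated dose in nude mice bearing DMS-53 tumors, with dosing over a 28-day treatment period.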

[3] = system: Mus musculus; experiment: Cardiotoxicity in human DMS53 cells xenografted BALB/c nu/nu mouse at 10 mg/kg, po administered for 3 times a week measured after 20 days; format: toxicity, organism-based, DMS-53; design: dose 10 mg/kg, route oral; details: in vivo, 480 h
Method in brief: (§2)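 DMS-53 xenograft nude mice given oral gavage 3 times/week in 30% propylene glycol/saline for 20 days. Heart sections taken after 20 days were stained with Gomori Trichrome for fibrosis and viewed at 100×. Other organs were examined histologically.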

[4] = system: Mus musculus; experiment: Cardiotoxicity in BALB/c nu/nu mouse xenografted with human DMS53 cells at 7.5 mg/kg, po administered for 3 times a week measured after 20 days; format: toxicity, organism-based, DMS-53; design: dose 7.5 mg/kg, route oral; details: in vivo, 480 h; method in brief: as §2
[5] = system: Mus musculus; experiment: Toxicity in BALB/c nu/nu mouse xenografted with human DMS53 cells assessed as cardiac fibrosis at 20 mg/kg, po administered for 3 times a week measured after 20 days using Gomori Trichrome stain; format: organism-based, Heart, DMS-53; design: dose 20 mg/kg, route oral; details: in vivo, 480 h; method in brief: as §2
[6] = system: Mus musculus; experiment: Toxicity in BALB/c nu/nu mouse xenografted with human DMS53 cells assessed as cardiac fibrosis at 10 mg/kg, po administered for 3 times a week measured after 20 days using Gomori Trichrome stain; format: organism-based, Heart, DMS-53; design: dose 10 mg/kg, route oral; details: in vivo, 480 h; method in brief: as §2
[7] = system: Mus musculus; experiment: Toxicity in BALB/c nu/nu mouse xenografted with human DMS53 cells assessed as cardiac fibrosis at 7.5 mg/kg, po administered for 3 times a week measured after 20 days using Gomori Trichrome stain; format: organism-based, Heart, DMS-53; design: dose 7.5 mg/kg, route oral; details: in vivo, 480 h; method in brief: as §2
[8] = system: Mus musculus; experiment: Toxicity in BALB/c nu/nu mouse xenografted with human DMS53 cells assessed as change in brain histology at 20 mg/kg, po administered for 3 times a week measured after 20 days; format: organism-based, DMS-53; design: dose 20 mg/kg, route oral; details: in vivo, 480 h
Method in brief: (§3)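 Nude mice bearing DMS-53 xenografts gavaged 3 times/week for 20 days, vehicle 30% propylene glycol/saline, vehicle controls, n = 6-11 mice/condition. Sacrifice on day 20. Organ weights and hematological indices recorded. Spleen, kidney, liver, heart, lungs and brain examined histologically, hearts stained with Gomori Trichrome for fibrosis.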

[9] = system: Mus musculus; experiment: Toxicity in BALB/c nu/nu mouse xenografted with human DMS53 cells assessed as change in brain histology at 10 mg/kg, po administered for 3 times a week measured after 20 days; format: organism-based, DMS-53; design: dose 10 mg/kg, route oral; details: in vivo, 480 h; method in brief: as §3
[10] = system: Mus musculus; experiment: Toxicity in BALB/c nu/nu mouse xenografted with human DMS53 cells assessed as change in brain histology at 7.5 mg/kg, po administered for 3 times a week measured after 20 days; format: organism-based, DMS-53; design: dose 7.5 mg/kg, route oral; details: in vivo, 480 h; method in brief: as §3
[11] = system: Mus musculus; experiment: Toxicity in BALB/c nu/nu mouse xenografted with human DMS53 cells assessed as change in lungs histology at 20 mg/kg, po administered for 3 times a week measured after 20 days; format: organism-based, DMS-53; design: dose 20 mg/kg, route oral; details: in vivo, 480 h; method in brief: as §3
[12] = system: Mus musculus; experiment: Toxicity in BALB/c nu/nu mouse xenografted with human DMS53 cells assessed as change in lungs histology at 10 mg/kg, po administered for 3 times a week measured after 20 days; format: organism-based, DMS-53; design: dose 10 mg/kg, route oral; details: in vivo, 480 h; method in brief: as §3
[13] = system: Mus musculus; experiment: Toxicity in BALB/c nu/nu mouse xenografted with human DMS53 cells assessed as change in lungs histology at 7.5 mg/kg, po administered for 3 times a week measured after 20 days; format: organism-based, DMS-53; design: dose 7.5 mg/kg, route oral; details: in vivo, 480 h; method in brief: as §1
[14] = system: Mus musculus; experiment: Toxicity in BALB/c nu/nu mouse xenografted with human DMS53 cells assessed as change in heart histology at 20 mg/kg, po administered for 3 times a week measured after 20 days; format: organism-based, DMS-53; design: dose 20 mg/kg, route oral; details: in vivo, 480 h; method in brief: as §3
[15] = system: Mus musculus; experiment: Toxicity in BALB/c nu/nu mouse xenografted with human DMS53 cells assessed as change in heart histology at 10 mg/kg, po administered for 3 times a week measured after 20 days; format: organism-based, DMS-53; design: dose 10 mg/kg, route oral; details: in vivo, 480 h; method in brief: as §3
[16] = system: Mus musculus; experiment: Toxicity in BALB/c nu/nu mouse xenografted with human DMS53 cells assessed as change in heart histology at 7.5 mg/kg, po administered for 3 times a week measured after 20 days; format: organism-based, DMS-53; design: dose 7.5 mg/kg, route oral; details: in vivo, 480 h; method in brief: as §3
[17] = system: Mus musculus; experiment: Toxicity in BALB/c nu/nu mouse xenografted with human DMS53 cells assessed as change in liver histology at 20 mg/kg, po administered for 3 times a week measured after 20 days; format: organism-based, DMS-53; design: dose 20 mg/kg, route oral; details: in vivo, 480 h; method in brief: as §3
[18] = system: Mus musculus; experiment: Cardiotoxicity in human DMS53 cells xenografted BALB/c nu/nu mouse at 20 mg/kg, po administered for 3 times a week measured after 20 days; format: toxicity, organism-based, DMS-53; design: dose 20 mg/kg, route oral; details: in vivo, 480 h; method in brief: as §2
[19] = system: Mus musculus; experiment: Toxicity in BALB/c nu/nu mouse xenografted with human DMS53 cells assessed as change in liver histology at 10 mg/kg, po administered for 3 times a week measured after 20 days; format: organism-based, DMS-53; design: dose 10 mg/kg, route oral; details: in vivo, 480 h; method in brief: as §3
[20] = system: Mus musculus; experiment: Toxicity in BALB/c nu/nu mouse xenografted with human DMS53 cells assessed as change in liver histology at 7.5 mg/kg, po administered for 3 times a week measured after 20 days; format: organism-based, DMS-53; design: dose 7.5 mg/kg, route oral; details: in vivo, 480 h; method in brief: as §3
[21] = system: Mus musculus; experiment: Toxicity in BALB/c nu/nu mouse xenografted with human DMS53 cells assessed as change in kidney histology at 20 mg/kg, po administered for 3 times a week measured after 20 days; format: organism-based, DMS-53; design: dose 20 mg/kg, route oral; details: in vivo, 480 h; method in brief: as §3
[22] = system: Mus musculus; experiment: Toxicity in BALB/c nu/nu mouse xenografted with human DMS53 cells assessed as change in kidney histology at 10 mg/kg, po administered for 3 times a week measured after 20 days; format: organism-based, DMS-53; design: dose 10 mg/kg, route oral; details: in vivo, 480 h; method in brief: as §3
[23] = system: Mus musculus; experiment: Toxicity in BALB/c nu/nu mouse xenografted with human DMS53 cells assessed as change in spleen histology at 20 mg/kg, po administered for 3 times a week measured after 20 days; format: organism-based, DMS-53; design: dose 20 mg/kg, route oral; details: in vivo, 480 h; method in brief: as §1
[24] = system: Mus musculus; experiment: Toxicity in BALB/c nu/nu mouse xenografted with human DMS53 cells assessed as change in spleen histology at 10 mg/kg, po administered for 3 times a week measured after 20 days; format: organism-based, DMS-53; design: dose 10 mg/kg, route oral; details: in vivo, 480 h; method in brief: as §1
[25] = system: Mus musculus; experiment: Toxicity in BALB/c nu/nu mouse xenografted with human DMS53 cells assessed as change in spleen histology at 7.5 mg/kg, po administered for 3 times a week measured after 20 days; format: organism-based, DMS-53; design: dose 7.5 mg/kg, route oral; details: in vivo, 480 h; method in brief: as §1
[26] = system: Mus musculus; experiment: Toxicity in BALB/c nu/nu mouse xenografted with human DMS53 cells assessed as change in hematocrit level at 10 mg/kg, po administered for 3 times a week measured after 20 days; format: organism-based, DMS-53; design: dose 10 mg/kg, route oral; details: in vivo, 480 h; method in brief: as §3
[27] = system: Mus musculus; experiment: Toxicity in BALB/c nu/nu mouse xenografted with human DMS53 cells assessed as change in hemoglobin level at 10 mg/kg, po administered for 3 times a week measured after 20 days; format: organism-based, DMS-53; design: dose 10 mg/kg, route oral; details: in vivo, 480 h; method in brief: as §3
[28] = system: MRC5; experiment: Antiproliferative activity at human MRC5 cells after 72 hrs by MTT assay; format: functional, cell-based; details: MRC5, 72 h
[29] = system: A549; experiment: Antiproliferative activity at human A549 cells after 72 hrs by MTT assay; format: functional, cell-based
[30] = system: DMS-53; experiment: Antiproliferative activity at human DMS53 cells after 72 hrs by MTT assay; format: functional, cell-based; details: Homo sapiens, DMS-53, 72 h
[31] = system: Mus musculus; experiment: Toxicity in BALB/c nu/nu mouse xenografted with human DMS53 cells assessed as change in heart weight at 10 mg/kg, po administered for 3 times a week measured after 20 days; format: organism-based, DMS-53; design: dose 10 mg/kg, route oral; details: in vivo, 480 h; method in brief: as §3

SMILES | Activity [1] | MTD at 672 h [2] [mg/kg] | Activity [3] | Activity [4] | Activity [5] | Activity [6] | Activity [7] | Activity [8] | Activity [9] | Activity [10] | Activity [11] | Activity [12] | Activity [13] | Activity [14] | Activity [15] | Activity [16] | Activity [17] | Activity [18] | Activity [19] | Activity [20] | also measured
CCN(C)C(=S)NN=C(c1ccccn1)c1ccccn1.Cl | Non-toxic | 10 | Non-toxic | Non-toxic | Non-toxic | Non-toxic | Non-toxic | Non-toxic | Non-toxic | Non-toxic | Non-toxic | Non-toxic | Non-toxic | Non-toxic | Non-toxic | Non-toxic | Non-toxic | Non-toxic | Non-toxic | Non-toxic | Activity [21]: Non-toxic; Activity [22]: Non-toxic; Activity [23]: Non-toxic; Activity [24]: Non-toxic; Activity [25]: Non-toxic; Activity [26]: Toxic; Activity [27]: Toxic; IC50 [28]: > 10000 nM; IC50 ([29]; a549): 1 nM; IC50 [30]: 6 nM; Activity [31]: Toxic
CN(C(=S)NN=C(c1ccccn1)c1ccccn1)C1CCCCC1.Cl | Non-toxic | 20 | Non-toxic | Non-toxic | Non-toxic | Non-toxic | Non-toxic | Non-toxic | Non-toxic | Non-toxic | Non-toxic | Non-toxic | Non-toxic | Non-toxic | Non-toxic | Non-toxic | Non-toxic | Non-toxic | Non-toxic | Non-toxic | Activity [21]: Non-toxic; Activity [22]: Non-toxic; Activity [23]: Non-toxic; Activity [24]: Non-toxic; Activity [25]: Non-toxic; Activity [26]: Non-toxic; Activity [27]: Non-toxic; IC50 [28]: > 10000 nM; IC50 ([29]; Homo sapiens, A549, 72 h): 4 nM; IC50 [30]: 7 nM; Activity [31]: Non-toxic
